Measured values published in ChEMBL document CHEMBL4321800, “Synthesis, Identification, and Structure-Activity Relationship Analysis of GATA4 and NKX2-5 Protein-Protein Interaction Modulators” (J Med Chem, 2019).

Legend:
Assay type in all cases: cell-based
[1] = biological target: Transcription factor GATA-4 (Mus musculus) (UniProt Q08369); test: Modulation of mouse GATA4 expressed in Chlorocebus aethiops COS1 cells harboring NP-112 reporter gene assessed as BNP promoter-driven transcriptional activity at 10 uM after 24 hrs by luciferase reporter gene assay relative to control
Procedure, shortened: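 GATA reporter assay: COS-1 cells (14 000/well, overnight) transfected 6 h serum/antibiotic-free with NP-112 reporter (tandem GATA sites plus rat BNP minimal promoter, 100 ng/well) and pMT2-GATA4 (25 ng/well), Fugene 6 1:3. Treated 24 h with compound or 0.1% DMSO. Luminescence read; triplicates, Grubbs outliers removed, % of control.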

[2] = biological target: T1, GATA4/NKX2-5 (Mus musculus) (UniProt Q08369+P42582); test: Modulation of mouse GATA4/mouse NKX2-5 protein-protein interaction expressed in Chlorocebus aethiops COS1 cells harboring 3xHA reporter gene assessed as transcriptional synergy at 10 uM after 24 hrs by luciferase reporter gene assay relative to control
Procedure, shortened: (§1)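 COS-1 cells seeded 14 000/well, grown overnight, then transfected for 6 h in serum- and antibiotic-free medium with pGL3-3xHA reporter (three NKX2-5 sites, 100 ng/well) plus pMT2-GATA4 and pMT2-NKX2-5 (total 50 ng/well), Fugene 6 at 1:3 DNA/reagent. Compound or 0.1% DMSO vehicle for 24 h, then luminescence read. Triplicates, Grubbs outliers removed, expressed as % of control.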

[3] = biological target: Homeobox protein Nkx-2.5 (Mus musculus) (UniProt P42582); test: Modulation of mouse NKX2-5 expressed in Chlorocebus aethiops COS1 cells harboring 3xHA reporter gene assessed as protein-induced transcriptional activity at 10 uM after 24 hrs by luciferase reporter gene assay relative to control
Procedure, shortened: (§2)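 COS-1 cells seeded 14 000/well and grown overnight. Transfection for 6 h in serum- and antibiotic-free medium with pGL3-3xHA reporter (100 ng/well) and pMT2-NKX2-5 (25 ng/well), Fugene 6 1:3. Compound or 0.1% DMSO vehicle for 24 h, then luciferase luminescence. Triplicate wells with Grubbs outlier removal, % of control.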

COS-1 = test: Induction of necrosis in Chlorocebus aethiops COS1 cells assessed as LDH release at 1 to 30 uM after 24 hrs by LDH assay relative to control; settings: cos-1, 24 h
Procedure, shortened: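 COS-1 cells in DMEM with 10% FBS at 37 °C, 5% CO₂, plated 10 000/well and exposed next day to 1–30 μM for 24 h. Medium samples mixed with NAD, iodonitrotetrazolium, lactate and phenazine methosulfate in 0.2 M Tris-HCl pH 8.2, 30 min at room temperature. Stopped with acetic acid, A490 read and normalized to maximal and spontaneous release.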

[4] = biological target: T1, GATA4/NKX2-5 (Mus musculus); test: Inhibition of mouse GATA4/mouse NKX2-5 protein-protein interaction expressed in Chlorocebus aethiops COS1 cells harboring 3xHA reporter gene assessed as transcriptional synergy at 10 uM after 24 hrs by luciferase reporter gene assay relative to control; set-up: scale not given: the % may be the effect or the level left; procedure, shortened: as §1
[5] = biological target: Homeobox protein Nkx-2.5 (Mus musculus) (UniProt P42582); test: Enhancement of mouse NKX2-5 expressed in Chlorocebus aethiops COS1 cells harboring 3xHA reporter gene assessed as protein-induced transcriptional activity at 10 uM after 24 hrs by luciferase reporter gene assay relative to control; procedure, shortened: as §2
[6] = biological target: T1, GATA4/NKX2-5 (Mus musculus); test: Enhancement of mouse GATA4/mouse NKX2-5 protein-protein interaction expressed in Chlorocebus aethiops COS1 cells harboring 3xHA reporter gene assessed as transcriptional synergy at 10 uM after 24 hrs by luciferase reporter gene assay relative to control; procedure, shortened: as §1
[7] = biological target: Homeobox protein Nkx-2.5 (Mus musculus) (UniProt P42582); test: Inhibition of mouse NKX2-5 expressed in Chlorocebus aethiops COS1 cells harboring 3xHA reporter gene assessed as protein-induced transcriptional activity at 10 uM after 24 hrs by luciferase reporter gene assay relative to control; set-up: scale not given: the % may be the effect or the level left; procedure, shortened: as §2

Homeobox protein Nkx-2.5 (Mus musculus), sequence (P42582 whole entry): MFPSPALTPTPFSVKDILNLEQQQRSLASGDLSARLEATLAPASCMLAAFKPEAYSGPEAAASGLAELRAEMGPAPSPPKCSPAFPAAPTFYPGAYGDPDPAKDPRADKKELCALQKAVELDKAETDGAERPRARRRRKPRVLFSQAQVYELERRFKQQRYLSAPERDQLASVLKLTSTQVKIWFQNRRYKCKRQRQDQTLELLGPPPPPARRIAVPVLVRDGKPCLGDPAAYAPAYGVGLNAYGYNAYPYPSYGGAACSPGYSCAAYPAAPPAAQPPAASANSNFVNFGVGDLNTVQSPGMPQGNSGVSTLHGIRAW
Transcription factor GATA-4 (Mus musculus), sequence (Q08369 whole entry): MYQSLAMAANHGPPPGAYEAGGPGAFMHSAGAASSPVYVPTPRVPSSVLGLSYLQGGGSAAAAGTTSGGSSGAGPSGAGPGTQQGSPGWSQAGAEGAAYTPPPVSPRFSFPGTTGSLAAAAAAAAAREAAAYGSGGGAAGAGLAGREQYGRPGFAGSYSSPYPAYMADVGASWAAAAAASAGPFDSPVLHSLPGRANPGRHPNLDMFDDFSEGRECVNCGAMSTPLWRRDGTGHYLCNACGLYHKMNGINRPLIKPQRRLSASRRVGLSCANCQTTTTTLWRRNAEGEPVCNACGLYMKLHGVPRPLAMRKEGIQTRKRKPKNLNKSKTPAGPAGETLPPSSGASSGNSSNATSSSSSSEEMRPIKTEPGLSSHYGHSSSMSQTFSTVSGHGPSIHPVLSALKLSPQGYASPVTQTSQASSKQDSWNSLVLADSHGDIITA

SMILES	Activity [1]	Activity [2]	Activity [3]	Activity (COS-1)	further results
CCN(CC)c1ccc(NC(=O)c2c(-c3ccc(C)s3)noc2C)cc1	92%	100%	88%		
CCN(c1ccc(NC(=O)c2c(C)noc2-c2snnc2C)cc1)C(C)C					Activity [4]: 19%
CCN(CC)c1ccc(NC(=O)c2cnoc2-c2ccccc2)cc1	62%	47%	50%	< 8%	
CCCn1nnc(-c2ccccc2)c1C(=O)Nc1ccc(N(CC)CC)cc1				< 8%	
CCN(CC)c1ccc(NC(=O)c2snnc2-c2ccccc2)cc1	52%	41%	49%	< 8%	
CCN(CC)c1ccc(NC(=O)c2c[nH]nc2-c2ccccc2)cc1				< 8%	
CCN(CC)c1ccc(NC(=O)c2c(-c3ccc(F)cc3)noc2C)cc1	79%	44%	47%	< 8%	
CC[N+](O)(CC)c1ccc(NC(=O)c2c(-c3ccccc3)noc2C)cc1.O=C([O-])c1cccc(Cl)c1				< 8%	
Cc1onc(-c2ccccc2)c1C(=O)Nc1ccc(C(=O)OCCC#N)cc1					Activity [5]: 130%
CCC(C)NC(=O)c1cc(-c2ccco2)on1 (stereo not drawn)					Activity [6]: 140%
COc1ccc(-c2cc(N)nn2C(=O)c2c(-c3ccccc3)noc2C)cc1				< 8%	
CCN(CC)c1ccc(CN(C(=O)C(F)(F)F)c2c(-c3ccccc3)noc2C)cc1	72%	52%	71%	< 8%	
CCN(CC)c1ccc(NC(=O)c2c(-n3cccc3)sc(C)c2C)cc1	66%	79%	90%		
CC(=O)c1ccc(NC(=O)c2cc(-c3ccco3)on2)cc1					Activity [6]: 130%
CCN(CC)c1ccc(NCc2c[nH]nc2-c2cc(F)cc(F)c2)cc1				< 8%	
Cc1onc(-c2ccccc2)c1COc1ccc(C(=O)O)cc1					Activity [6]: 120%
CCN(CC)c1ccc(NC(=O)c2cnoc2C2CC2)cc1					Activity [6]: 140%
Cc1onc(-c2ccccc2)c1NC(=O)c1ccc(N2CCN(C)CC2)cc1					Activity [6]: 120%
CCN(CC)c1ccc(NC(=O)c2c(-c3cc(C)on3)noc2C)cc1	100%	100%	87%		
CCC(OC)c1ccc(OCc2c(-c3ccccc3)noc2C)cc1 (racemic)	78%	43%	67%	< 8%	
CCN(CC)c1ccc(-n2c(=O)c3c(C)onc3c3ccccc32)cc1					Activity [5]: 110%
CCN(CC)c1ccc(NC(=O)c2ccnn2-c2ccccc2)cc1				< 8%	

SMILES	Activity [1]	Activity [2]	Activity [3]	Activity (COS-1)	further results
C#CC[N+](CC)(CC)c1ccc(NC(=O)c2c(-c3ccccc3)noc2C)cc1					Activity [5]: 120%
CCN(CC)c1ccc(NC(=O)c2nnn(C)c2-c2ccccc2)cc1		78%			
Cc1onc(-c2ccccc2)c1C(=O)Nc1ccc(C(=O)OCC#N)cc1		90%			
CN(C)c1ccc(NCc2c[nH]nc2-c2ccc(F)cc2)cc1				< 8%	
CCN(CC)c1ccc(NC(=O)c2csc3nnsc23)cc1					Activity [6]: 130%
Cc1onc(-c2ccccc2)c1C(=O)Nc1ccc(C(=O)O)cc1		98%			
CCN(CC)c1ccc(NC(=O)c2c(-c3ccc(-c4ccc(F)cc4)cc3)noc2C)cc1		110%			
CCN(CC)c1ccc(NC(=O)c2c(-c3ccncc3)noc2C)cc1	79%	61%	61%	< 8%	
CCN(CC)c1ccc(N(CCF)C(=O)c2c(-c3ccccc3)noc2C)cc1		79%			
Cc1onc(-c2ccccc2)c1C(=O)N(C)c1ccc(C(=O)O)cc1					Activity [6]: 130%
Cc1onc(-c2cccc([N+](=O)[O-])c2)c1C(=O)Nc1ccc(N(C)C)cc1		100%			
Cc1onc(-c2ccccc2)c1C(=O)Nc1ccc2oc(-c3ccccc3)cc(=O)c2c1	66%	31%	53%	< 8%	
CCN(CC)c1ccc(/C=N/c2c(-c3ccccc3)noc2C)c(O)c1				< 8%	
CCN(CC)c1ccc(N(Cc2c(-c3ccccc3)noc2C)C(C)=O)cc1		80%			
CCN(CC)c1ccc(NC(=O)c2c(SC)nsc2SC)cc1		110%			
CCN(CC)c1ccc(NC(=O)c2cn(C)cc2-c2cc(C)on2)cc1	110%	110%			Activity [5]: 110%
CCN(CC)c1ccc(N(C)C(=O)c2c(-c3ccccc3)noc2C)cc1	99%	97%	100%		
Cc1onc(-c2ccccc2)c1COc1ccc(C(=O)N(C)CCCO)cc1		100%			
Cc1onc(-c2ccccc2)c1C(=O)Nc1ccc(C#C[Si](C)(C)C)cc1	93%	69%	75%	< 8%	
Cc1onc(-c2ccccc2)c1C(=O)Nc1ccc(OCc2ccccc2)cc1				< 8%	
CCN(CC)c1ccc(NC(=O)c2c(-c3ccsc3)noc2C)cc1	71%	66%	84%	< 8%	

More lines, main results first:

Activity [1]	Activity [2]	Activity [3]	SMILES	Activity (COS-1)	further results
80%	53%	73%	C=CCN(Cc1ccc(N(CC)CC)cc1)c1c(-c2ccccc2)noc1C	< 8%	
78%	76%	80%	CCC(=O)c1ccc(OCc2c(-c3ccccc3)noc2C)cc1		
100%	90%		Cc1onc(-c2ccccc2)c1C(=O)Nc1ccc(C(=O)OCCCCC#N)cc1		Activity [5]: 150%
100%	78%	84%	CCN(CC)c1ccc(NC(=O)c2c(C)noc2-c2cc(C)on2)cc1	< 8%	
110%	110%	96%	Cc1onc(-c2ccccc2)c1C(=O)Nc1nc(C(C)(C)C)cs1		
110%	88%	97%	CCN(CC)c1ccc(NC(=O)c2c(-c3ccccc3Cl)noc2C)cc1		
75%	41%		CCN(c1ccc(NC(=O)c2c(-c3ccccc3)noc2C)cc1)C(C)C	< 8%	Activity [7]: 34%
	84%		CCN(CC)c1ccc(NC(=O)c2ccnc(C(F)(F)F)c2)cc1		
71%	52%	52%	Cc1onc(-c2ccccc2)c1COc1ccc(C(=O)OCCCC#N)cc1		
	68%		CCN(CC)c1ccc(NC(=O)c2c(C(F)(F)F)nn(C)c2Oc2ccccc2)cc1		
97%	85%	96%	CCN(CC)c1ccc(NC(=O)c2cc(C)sc2-c2cc(C)on2)cc1		
	84%		C#Cc1ccc(NC(=O)c2c(-c3ccccc3)noc2C)cc1		
	85%		Cc1onc(-c2ccccc2)c1COc1ccc([N+](=O)[O-])cc1		
94%	78%	86%	CCN(CC)c1ccc(NC(=O)c2c(C)nc3ccccn23)cc1		
	110%		CCN(CC)c1ccc(NC(=O)c2ncoc2-c2ccccc2)cc1		
	92%		COC(=O)c1ccc(NC(=O)c2c(-c3ccccc3)noc2C)cc1		
110%	100%	86%	CCN(CC)c1ccc(NC(=O)c2c(-c3coc(C)n3)noc2C)cc1		
99%	110%	110%	CCN(CC)c1ccc(NC(=O)c2c(-c3ccoc3)noc2C)cc1		
77%	91%	89%	CCN(CC)c1ccc(CNc2c(-c3ccccc3)noc2C)cc1	< 8%	
110%	110%	97%	Cc1onc(-c2ccccc2)c1C(=O)Nc1ccc(-c2ccccc2)cc1		
	66%		CCN(CC)c1ccc(NC(=O)c2c(-c3c(Cl)ccc([N+](=O)[O-])c3Cl)noc2C)cc1		
